We go through twelve molecules from PMC2852926 (The Journal of Biological Chemistry, 2010).

Data set [1] deals with OM-hydrolyzing activity in human liver cytosol. Type of data set: biochemical.
Data set [2] has as its system OM-hydrolyzing activity in human intestinal cytosol. Format: biochemical.
In data set [3] the target is T1, human CMBL (Homo sapiens, UniProt Q96DG6).
T1 sequence (Q96DG6 1-245): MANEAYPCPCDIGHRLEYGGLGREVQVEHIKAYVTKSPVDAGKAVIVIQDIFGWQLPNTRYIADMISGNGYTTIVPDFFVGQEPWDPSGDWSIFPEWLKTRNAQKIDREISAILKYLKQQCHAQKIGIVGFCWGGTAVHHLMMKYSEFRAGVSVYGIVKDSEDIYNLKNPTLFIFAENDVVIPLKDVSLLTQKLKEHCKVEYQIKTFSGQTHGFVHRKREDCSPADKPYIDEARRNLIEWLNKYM
Format: biochemical.

Data set [4] deals with OM-hydrolyzing activity in human plasma. The experiment in a line: Effect of esterase inhibitors on OM-hydrolyzing activity in human plasma. Type of data set: biochemical. To be noted: OM 250 μM, 5 min. Put shortly:
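Human plasma, diluted to 2.5 mg protein/ml, incubated 5 min with OM substrate (250 μM) plus one esterase inhibitor: BNPP, DFP, PCMB, eserine or PMSF at 1000 μM, or EDTA at 500 μM. Olmesartan formed was quantified by reversed-phase C18 HPLC with UV at 254 nm. Activity was expressed as formation rate. Means of duplicate determinations.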

For data set [5], the target named is T1, human CMBL. Description: Hydrolysis of medoxomil prodrugs by recombinant CMBL. Format: in vitro ADME. Conditions: CMBL-transfected mammalian cell lysate, pH 7.4, 37 °C.
The nature of data set [6]: OM hydrolysis in human liver cytosol, kinetic analysis. Format: in vitro ADME. The procedure, abridged: (§1)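 Commercial human liver or intestinal subcellular fractions were incubated in 10 mM potassium phosphate (pH 7.4) at 37 °C with OM at 7.81–1000 μM. Protein was 0.05 mg/ml for liver and intestinal cytosols, 0.5 mg/ml for liver microsomes and 0.25 mg/ml for intestinal microsomes. Olmesartan was measured by C18 HPLC-UV at 254 nm, net of buffer-control hydrolysis. Km and Vmax came from nonlinear least-squares Michaelis–Menten fits of triplicates.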

The nature of data set [7]: OM hydrolysis in human intestinal cytosol, kinetic analysis. Format: in vitro ADME. Put shortly: as §1
A short description of data set [8]: OM hydrolysis in human liver microsomes, kinetic analysis. Type of data set: in vitro ADME. The procedure, abridged:
as §1
On the technique in general: Liver microsomes are a subcellular fraction often used to study metabolism.

The nature of data set [9]: OM hydrolysis in human intestinal microsomes, kinetic analysis. Format: in vitro ADME. Put shortly: as §1
Data set [10] can be described thus: Prodrug in portal or circulating blood of rats. Type of data set: in vivo. To be noted: data not shown.
In another data set the test system is human plasma PON1. To be noted: cited from earlier work.
Another data set deals with plasma albumin. To be noted: cited from earlier work.
The target of data set [11] is T1, human CMBL. The experiment in a line: Hydrolysis of typical esterase substrates by recombinant CMBL. Type of data set: biochemical. To be noted: substrate 1 mM, CMBL-transfected cell lysate 0.05 mg protein/ml.
The target in data set [12] is T1, human CMBL. The experiment in a line: Ulifloxacin formation from prulifloxacin by recombinant CMBL. Format: in vitro ADME. To be noted: HEPES pH 7.4, 37 °C, CMBL-transfected mammalian cell lysate.

Molecules are shown by their SMILES. Entries after “also recorded” stand apart in the source; their conditions may differ. Read-outs that look alike come from different tables or passages of the source.

On to `O=[N+]([O-])c1ccc(OP(=O)(O)Oc2ccc([N+](=O)[O-])cc2)cc1` [BNPP, Bis-p-nitrophenylphosphate], for which the “Inhibition of OM-hydrolyzing activity” value is recorded as “partially inhibited” in data set [1], “partially inhibited” in data set [2] and roughly 50% at human CMBL [3].
Consider `O=C(O)CN(CCN(CC(=O)O)CC(=O)O)CC(=O)O` [EDTA], for which the “Inhibition of OM-hydrolyzing activity” value in data set [1] is “not inhibited”; in data set [2] it was “not inhibited”; in [4] (inhibitor 500 μM), “almost completely inhibited”; on human CMBL [3], “no inhibition”.
Consider `Cc1oc(=O)oc1COC(=O)C1=C([C@H]2CCCO2)S[C@@H]2[C@@H]([C@@H](C)O)C(=O)N12` [Faropenem medoxomil], for which, at human CMBL [5], the “Hydrolysis by recombinant CMBL” value is “readily hydrolyzed”.
As for `Cc1oc(=O)oc1COC(=O)[C@@H]1N2C(=O)[C@@H](NC(=O)[C@H](N)c3ccccc3)[C@H]2SC1(C)C` [Lenampicillin], at human CMBL [5], the “Hydrolysis by recombinant CMBL” value is on record as “readily hydrolyzed”.
As a reminder, the Km is the substrate concentration at which the rate is half of its maximum. For `CCCc1nc(C(C)(C)O)c(C(=O)OCc2oc(=O)oc2C)n1Cc1ccc(-c2ccccc2-c2nnn[nH]2)cc1` [Olmesartan medoxomil], the Vmax came out at 19.7 ± 0.8 nmol/min/mg protein in data set [6] (Liver cytosol, mean ± S.E.); 45.1 ± 2.0 nmol/min/mg protein in [7] (Intestinal cytosol, mean ± S.E.); 15.0 ± 0.3 nmol/min/mg protein in [8] (Liver microsomes, mean ± S.E.); 6.76 ± 0.11 nmol/min/mg protein in [9] (Intestinal microsomes, mean ± S.E.). Moreover, the Km in [6] (human, liver cytosol, pH 7.4) came out at 160 ± 19 µM; in [7] (human, intestinal cytosol, pH 7.4), 193 ± 24 µM; in data set [8] (human, liver microsomes, pH 7.4), 481 ± 23 µM; in [9] (human, intestinal microsomes, pH 7.4), 236 ± 10 µM. For the same molecule, the “Prodrug detected in portal or circulating blood” value in data set [10] is on record as “no prodrug was detected”. Besides, the “Hydrolysis by PON1” value in the data set with human plasma PON1 (listed as OM) is reported as “capable of hydrolyzing; also recorded: hydrolyze”. Also, the “Hydrolysis by plasma albumin” value with plasma albumin is given as “capable of hydrolyzing”.
With `O=C(O)c1cc[c]([Hg][Cl])cc1` [PCMB, p-chloromercuribenzoate], the “Inhibition of OM-hydrolyzing activity” value is given as “strongly inhibited” in data set [1], “strongly inhibited” in data set [2], “almost completely inhibited” in data set [4] (inhibitor 1000 μM) and “almost completely inhibited” at human CMBL [3].
Take `O=S(=O)(F)Cc1ccccc1` [PMSF, Phenylmethylsulfonyl fluoride]: the entries for the “Inhibition of OM-hydrolyzing activity” value (in data set [1]; in data set [2]; at human CMBL [3]) were “not inhibited”, “not inhibited” and “no inhibition”, respectively.
In the case of `CC(=O)SCC[N+](C)(C)C.[I-]` [acetylthiocholine iodide], on human CMBL [11], the “Hydrolysis by recombinant CMBL” value was “does not hydrolyze”.
In the case of `CNC(=O)Oc1ccc2c(c1)[C@]1(C)CCN(C)[C@@H]1N2C` [eserine], the “Inhibition of OM-hydrolyzing activity” value in [1] is reported as “not inhibited”; in [2], “not inhibited”; at human CMBL [3], “no inhibition”.
As for `CC(=O)Oc1ccc([N+](=O)[O-])cc1` [p-nitrophenyl acetate], at human CMBL [11], the “Hydrolysis by recombinant CMBL” value is listed as “does not hydrolyze”.
`CC(=O)Oc1ccccc1` [phenyl acetate]: the “Hydrolysis by recombinant CMBL” value on human CMBL [11] is “does not hydrolyze”.
Turning to `Cc1oc(=O)oc1CN1CCN(c2cc3c(cc2F)c(=O)c(C(=O)O)c2n3C(C)S2)CC1` (centres unmarked) [prulifloxacin], the “Enzymatic hydrolysis by recombinant human CMBL” value on human CMBL [12] is “not enzymatically hydrolyzed; also recorded: not hydrolyzed at all”. For the same molecule, the “Hydrolysis by PON1” value in the data set with human plasma PON1 is on record as “hydrolyze”.
